According to ChEMBL document CHEMBL3112434, “Identification of proton-pump inhibitor drugs that inhibit Trichomonas vaginalis uridine nucleoside ribohydrolase” (Bioorg Med Chem Lett, 2014):
Calls of active or inactive are those of the source. The rule behind the calls is not given here.

system: Trichomonas vaginalis; assay: Inhibition of Trichomonas vaginalis uridine nucleoside ribohydrolase using 5-fluorouridine as substrate at 0.04 to 200 uM after 40 mins by NMR spectrometric analysis
Summary of the method: (§1)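 UNH at 80 nM in 50 mM potassium phosphate, 0.3 M KCl, pH 6.5, with 10% 2H2O. Test compounds added from DMSO solutions and mixed thoroughly. Reaction read at the 40 min time point. Screening was done at 50 μM in mixtures of three. IC50 determinations used final assay concentrations from 200 μM to 0.04 μM.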

Compound	Active/inactive screening call	inhibition
CN(C)[C@@H]1C(O)=C(C(N)=O)C(=O)[C@@]2(O)C(O)=C3C(=O)c4c(O)cccc4[C@@](C)(O)[C@H]3[C@H](O)[C@@H]12	Active	
CCC1=C[C@@H]2CN(C1)Cc1c([nH]c3ccccc13)[C@@](C(=O)OC)(c1cc3c(cc1OC)N(C)[C@H]1[C@@](O)(C(=O)OC)[C@H](OC(C)=O)[C@]4(CC)C=CCN5CC[C@]31[C@@H]54)C2	Active	
COC(=O)C1=C(C)NC(C)=C(C(=O)OC)C1c1ccccc1[N+](=O)[O-]		Active
COc1ccnc(C[S+]([O-])c2nc3cc(OC(F)F)ccc3[nH]2)c1OC (stereo unspecified) [PANTOPRAZOLE SODIUM]	Active	
N[C@@H](C(=O)N[C@@H]1C(=O)N2C(C(=O)O)=C(CSc3c[nH]nn3)CS[C@H]12)c1ccc(O)cc1	Active	
COc1ccc2[nH]c([S+]([O-])Cc3ncc(C)c(OC)c3C)nc2c1 (stereo unspecified) [OMEPRAZOLE]	Active	
COCCCOc1ccnc(C[S+]([O-])c2nc3ccccc3[nH]2)c1C (stereo unspecified) [RABEPRAZOLE]	Active	
CCOC(=O)C1=C(C)NC(C)=C(C(=O)OC)C1c1cccc([N+](=O)[O-])c1 (stereo unspecified)	Active	
O=C1C(CC[S+]([O-])c2ccccc2)C(=O)N(c2ccccc2)N1c1ccccc1 (stereo unspecified)	Active	
Oc1ccc2c3c1O[C@H]1c4[nH]c5ccccc5c4C[C@@]4(O)[C@@H](C2)N(CC2CC2)CC[C@]314		Active
COC(=O)C1=C(C)NC(C)=C(C(=O)OCC(C)C)C1c1ccccc1[N+](=O)[O-] (stereo unspecified)	Active	
O=C(O[C@@H]1Cc2c(O)cc(O)cc2O[C@@H]1c1cc(O)c(O)c(O)c1)c1cc(O)c(O)c(O)c1		Active
CN(C)CCCN1c2ccccc2CCc2ccc(Cl)cc21	Active	
CC1=C(/C=C/C(C)=C/C=C/C(C)=C/C(=O)O)C(C)(C)CCC1	Active	
CNC1=Nc2ccc(Cl)cc2C(c2ccccc2)=[N+]([O-])C1		Active
N[C@@H](C(=O)N[C@@H]1C(=O)N2C(C(=O)O)=C(Cl)CS[C@H]12)c1ccccc1	Active	
Sc1ncnc2nc[nH]c12	Active	
Oc1cc2c(cc1O)[C@H]1c3ccccc3CN[C@@H]1CC2 (relative stereo)	Active	
CN[C@@H]1C[C@@H](c2ccc(Cl)c(Cl)c2)c2ccccc21 (relative stereo)		Active
CCOC(=O)C1=C(COCCN)NC(C)=C(C(=O)OC)C1c1ccccc1Cl (stereo unspecified)		Active
CC1=C(/C=C/C(C)=C/C=C/C(C)=C\C(=O)O)C(C)(C)CCC1	Active	
CC(=O)Oc1ccccc1C(=O)Nc1ncc([N+](=O)[O-])s1		Active
COC(=O)C1=C(C)NC(C)=C(C(=O)OCCN(C)Cc2ccccc2)C1c1cccc([N+](=O)[O-])c1 (stereo unspecified)	Active	

molecular target: not listed separately; assay: Inhibition of Trichomonas vaginalis uridine nucleoside ribohydrolase using 5-fluorouridine as substrate after 40 mins by NMR spectrometric analysis; summary of the method: as §1

Compound	IC50
COc1ccnc(C[S+]([O-])c2nc3cc(OC(F)F)ccc3[nH]2)c1OC (stereo unspecified) [PANTOPRAZOLE SODIUM]	14500 nM
COc1ccc2[nH]c([S+]([O-])Cc3ncc(C)c(OC)c3C)nc2c1 (stereo unspecified) [OMEPRAZOLE]	2300 nM
COCCCOc1ccnc(C[S+]([O-])c2nc3ccccc3[nH]2)c1C (stereo unspecified) [RABEPRAZOLE]	300 nM
